Assay results: ChEMBL document CHEMBL3813677, “Structure-Activity Relationship Studies and Molecular Modeling of Naphthalene-Based Sphingosine Kinase 2 Inhibitors” (ACS Med Chem Lett, 2016)

The compounds below were run against T1, Sphingosine kinase 2 (Homo sapiens) (UniProt Q9NRA0) (assay: Inhibition of human recombinant SphK2 remaining enzyme activity at 1 uM using sphingosine as substrate incubated for 20 mins by scintillation counting analysis in presence of [gamma-32P]ATP).
T1 sequence (whole entry): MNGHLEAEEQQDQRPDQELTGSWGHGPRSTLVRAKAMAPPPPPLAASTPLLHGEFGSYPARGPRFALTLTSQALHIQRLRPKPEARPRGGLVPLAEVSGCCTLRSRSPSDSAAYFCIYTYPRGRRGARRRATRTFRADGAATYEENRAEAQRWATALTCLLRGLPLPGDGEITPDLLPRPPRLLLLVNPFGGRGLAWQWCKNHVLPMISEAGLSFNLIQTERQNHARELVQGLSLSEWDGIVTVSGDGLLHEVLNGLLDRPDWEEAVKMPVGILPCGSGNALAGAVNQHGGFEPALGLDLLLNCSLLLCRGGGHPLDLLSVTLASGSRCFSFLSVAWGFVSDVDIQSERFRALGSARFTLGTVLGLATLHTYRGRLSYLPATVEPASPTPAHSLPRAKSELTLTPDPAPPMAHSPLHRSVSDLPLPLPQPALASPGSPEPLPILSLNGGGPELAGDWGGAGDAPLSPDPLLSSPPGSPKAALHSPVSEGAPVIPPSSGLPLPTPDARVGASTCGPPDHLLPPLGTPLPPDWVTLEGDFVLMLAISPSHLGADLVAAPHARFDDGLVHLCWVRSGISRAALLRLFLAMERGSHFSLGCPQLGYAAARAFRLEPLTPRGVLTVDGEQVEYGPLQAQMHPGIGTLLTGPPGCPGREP

Activity | Compound
51% | N=C(N)N1CCC[C@H]1c1nc(-c2ccc3cc(OCc4ccc(-c5ccccc5)cc4)ccc3c2)no1
61% | CCCCCCCCc1ccc(-c2noc([C@@H]3CCCN3C(=N)N)n2)cc1
94% | Cc1ccc(COc2ccc3cc(-c4noc([C@@H]5CCCN5C(=N)N)n4)ccc3c2)cc1
49% | N=C(N)N1CCC[C@H]1c1nc(-c2ccc3cc(OCc4cccc(Br)c4)ccc3c2)no1
46% | CCCCCOc1ccc2cc(-c3noc([C@@H]4[C@@H](O)CCN4C(=N)N)n3)ccc2c1
47% | N=C(N)N1CCC[C@H]1c1nc(-c2ccc3cc(OCCc4ccccc4C(F)(F)F)ccc3c2)no1
43% | N#Cc1ccc(COc2ccc3cc(-c4noc([C@@H]5CCCN5C(=N)N)n4)ccc3c2)cc1
77% | N=C(N)N1CCC[C@H]1c1nc(-c2ccc3cc(OCC(=O)c4ccc(-c5ccccc5)cc4)ccc3c2)no1
81% | N=C(N)N1CCC[C@H]1c1nc(-c2ccc3cc(OCc4cccc(C(F)(F)F)c4)ccc3c2)no1
97% | N=C(N)N1CCC[C@H]1c1nc(-c2ccc3cc(OCc4ccccc4)ccc3c2)no1
57% | N=C(N)N1CCC[C@H]1c1nc(-c2ccc3cc(OCC4CCCC4)ccc3c2)no1
118% | COCCOc1ccc2cc(-c3noc([C@@H]4CCCN4C(=N)N)n3)ccc2c1
83% | CCCCCCCOc1ccc2cc(-c3noc([C@@H]4CCCN4C(=N)N)n3)ccc2c1
34% | N=C(N)N1CCC[C@H]1c1nc(-c2ccc3cc(OCCc4cccc(C(F)(F)F)c4)ccc3c2)no1
89% | Cc1ccc(S(=O)(=O)Oc2ccc3cc(-c4noc([C@@H]5CCCN5C(=N)N)n4)ccc3c2)cc1
46% | N=C(N)N1CCC[C@H]1c1nc(-c2ccc3cc(OCc4cccc(Cl)c4)ccc3c2)no1
64% | CCCCCCOc1ccc2cc(-c3noc([C@@H]4CCCN4C(=N)N)n3)ccc2c1
35% | N=C(N)N1CCC[C@H]1c1nc(-c2ccc3cc(OCc4ccc(Br)cc4)ccc3c2)no1
42% | N=C(N)N1CCC[C@H]1c1nc(-c2ccc3cc(OCc4ccc(C(F)(F)F)cc4)ccc3c2)no1
103% | N=C(N)N1CCC[C@H]1c1nc(-c2ccc3cc(OCC(=O)c4ccccc4)ccc3c2)no1
30% | N=C(N)N1CCC[C@H]1c1nc(-c2ccc3cc(OCCc4ccc(C(F)(F)F)cc4)ccc3c2)no1
109% | COCCCOc1ccc2cc(-c3noc([C@@H]4CCCN4C(=N)N)n3)ccc2c1
51% | CCCCCOc1ccc2cc(-c3noc([C@@H]4CCCN4C(=N)N)n3)ccc2c1
106% | N=C(N)N1CCC[C@H]1c1nc(-c2ccc3cc(O)ccc3c2)no1
69% | CCCCOc1ccc2cc(-c3noc([C@@H]4CCCN4C(=N)N)n3)ccc2c1
74% | CC(C)COc1ccc2cc(-c3noc([C@@H]4CCCN4C(=N)N)n3)ccc2c1
53% | CC(C)COc1ccc2cc(-c3noc([C@@H]4[C@@H](O)CCN4C(=N)N)n3)ccc2c1
56% | N=C(N)N1CCC[C@H]1c1nc(-c2ccc3cc(OCc4ccc(Cl)cc4)ccc3c2)no1
65% | N=C(N)N1CCC[C@H]1c1nc(-c2ccc3cc(OCC(=O)c4ccc(C(F)(F)F)cc4)ccc3c2)no1

Compound | Activity
CC1(C)CCC(C)(C)c2cc(COc3ccc4cc(-c5noc([C@@H]6CCCN6C(=N)N)n5)ccc4c3)ccc21 | 104%

The compounds below were run against T2, Sphingosine kinase 2 (Homo sapiens, UniProt Q9NRA0) (assay: Inhibition of human recombinant SphK2 using sphingosine as substrate incubated for 20 mins by scintillation counting analysis in presence of [gamma-32P]ATP).
T2 sequence (Q9NRA0 whole entry): T1 sequence (whole entry)

Ki | Compound
1400 nM | CCCCCCCCc1ccc(-c2noc([C@@H]3CCCN3C(=N)N)n2)cc1
900 nM | CCCCCOc1ccc2cc(-c3noc([C@@H]4[C@@H](O)CCN4C(=N)N)n3)ccc2c1
3800 nM | CCCCCCOc1ccc2cc(-c3noc([C@@H]4CCCN4C(=N)N)n3)ccc2c1
1020 nM | N=C(N)N1CCC[C@H]1c1nc(-c2ccc3cc(OCc4ccc(C(F)(F)F)cc4)ccc3c2)no1
980 nM | CCCCCOc1ccc2cc(-c3noc([C@@H]4CCCN4C(=N)N)n3)ccc2c1
980 nM | CC(C)COc1ccc2cc(-c3noc([C@@H]4[C@@H](O)CCN4C(=N)N)n3)ccc2c1

Organism: Homo sapiens
Assay: Selectivity ratio of Ki for human recombinant SphK1 to Ki for human recombinant SphK2
In short: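 Recombinant human SphK1 and SphK2. Inhibitory constants came from kinetic analysis of S1P production, with sphingosine concentration varied and ATP held at a fixed concentration, run with and without inhibitor. Selectivity was taken as the ratio of the two enzymes' constants.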

Ratio Ki | Compound
0.8 | CCCCCOc1ccc2cc(-c3noc([C@@H]4[C@@H](O)CCN4C(=N)N)n3)ccc2c1
> 2.6 | CCCCCCOc1ccc2cc(-c3noc([C@@H]4CCCN4C(=N)N)n3)ccc2c1
7.3 | CCCCCOc1ccc2cc(-c3noc([C@@H]4CCCN4C(=N)N)n3)ccc2c1
0.9 | CC(C)COc1ccc2cc(-c3noc([C@@H]4[C@@H](O)CCN4C(=N)N)n3)ccc2c1

What follows are compounds tested against Sphingosine kinase 1 (Homo sapiens, UniProt Q9NYA1) (assay: Inhibition of human recombinant SphK1 using sphingosine as substrate incubated for 20 mins by scintillation counting analysis in presence of [gamma-32P]ATP).
Chain of Sphingosine kinase 1 (Q9NYA1 whole entry): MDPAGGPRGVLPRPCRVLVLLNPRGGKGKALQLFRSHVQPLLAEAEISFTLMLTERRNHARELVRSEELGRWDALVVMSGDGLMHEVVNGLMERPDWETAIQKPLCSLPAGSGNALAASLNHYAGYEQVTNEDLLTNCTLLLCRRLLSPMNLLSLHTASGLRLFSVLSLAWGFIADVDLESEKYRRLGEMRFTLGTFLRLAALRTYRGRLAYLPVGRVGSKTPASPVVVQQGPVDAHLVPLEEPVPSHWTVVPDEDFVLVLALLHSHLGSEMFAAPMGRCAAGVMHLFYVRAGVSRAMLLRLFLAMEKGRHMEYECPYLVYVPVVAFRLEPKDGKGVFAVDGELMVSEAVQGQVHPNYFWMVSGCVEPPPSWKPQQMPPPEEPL

Ki | Compound
730 nM | CCCCCOc1ccc2cc(-c3noc([C@@H]4[C@@H](O)CCN4C(=N)N)n3)ccc2c1
> 10000 nM | CCCCCCOc1ccc2cc(-c3noc([C@@H]4CCCN4C(=N)N)n3)ccc2c1
7200 nM | CCCCCOc1ccc2cc(-c3noc([C@@H]4CCCN4C(=N)N)n3)ccc2c1
930 nM | CC(C)COc1ccc2cc(-c3noc([C@@H]4[C@@H](O)CCN4C(=N)N)n3)ccc2c1
